Bioassay records as filed in PubChem.
HSP90 inh = inhibitors of HSP90 luciferase refolding in rabbit reticulocyte lysate; 0.91% of 290,000 active; inhibition, % at 5.6 µM; luciferase refolding luminescence, 3 h;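 active means inhibition above the screen-wide mean plus 3 SD, computed separately per campaign, cut at about 16% in these data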;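 further: 0% = DMSO wells and 100% = 60 µM geldanamycin wells; inhibitors lower the luminescence because luciferase stays unfolded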
SENP7 inh = SENP7 protease inhibition. Q9BQF6. recombinant SENP7, Z-RLRGG-aminoluciferin luminescence, 40 min. inhibition, % at 5 µM. 1.5% of 330,000 active. AID 434973;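 active means inhibition above about 50% at the single test dose, limit read from the data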;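 further: plate controls were DMSO with enzyme for no effect and no enzyme buffer wells for full effect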
SENP1 inh = blocks the human SENP1 SUMO protease catalytic domain; Q9P0U3; recombinant SENP1 catalytic domain, CyPet-SUMO1-YPet FRET cleavage; inhibition, % at 10 µM; 0.21% of 360,000 active;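 active means inhibition at least 30% at 10 µM, raw YFP signal under a set limit, fluorescence ratio 0.5 to 1.5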;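 further: 0% = enzyme with DMSO and 100% = no enzyme wells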
Target sequence (Q9P0U3 419-644 limits assumed): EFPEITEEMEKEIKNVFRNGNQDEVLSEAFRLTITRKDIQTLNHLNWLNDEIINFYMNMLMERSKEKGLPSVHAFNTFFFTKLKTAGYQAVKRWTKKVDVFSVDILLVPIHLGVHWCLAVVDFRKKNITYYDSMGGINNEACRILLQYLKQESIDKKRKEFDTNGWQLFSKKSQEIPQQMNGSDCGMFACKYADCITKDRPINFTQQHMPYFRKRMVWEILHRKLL
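Assay system: hSENP1 catalytic domain, recombinant. Amount: SENP1 enzyme, 20 pM final. Schedule: 50 min reaction, RT, dark. Technique: FRET, CFP and YFP emission. Control set: no-enzyme wells low, DMSO-plus-enzyme wells high control.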
SENP8 block-1 = blocks the human protease SENP8. 1.2% of 330,000 active. purified SENP8, Z-RLRGG-aminoluciferin cleavage, luminescence. inhibition, % at 10 µM. Q96LD8; in the data active means inhibition above about 50%
Target sequence (Q96LD8 whole entry, looked up): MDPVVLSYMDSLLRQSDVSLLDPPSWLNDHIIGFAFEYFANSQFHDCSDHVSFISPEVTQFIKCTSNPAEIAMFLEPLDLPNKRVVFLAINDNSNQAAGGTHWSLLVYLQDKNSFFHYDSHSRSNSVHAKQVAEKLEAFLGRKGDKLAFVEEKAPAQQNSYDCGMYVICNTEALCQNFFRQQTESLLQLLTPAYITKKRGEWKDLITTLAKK
SENP6 inh = blocks the human protease SENP6 | Recombinant SENP6 catalytic domain, aminoluciferin luminescence | inhibition, % at 10 µM | 1.8% of 330,000 active;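 active means inhibition above about 50% at the single tested dose, limit read from the data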;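 further: plate controls were DMSO wells with enzyme for no effect and DMSO wells lacking enzyme for full effect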
SENP8 block-2 = inhibitors of human SENP8 protease; Q96LD8; recombinant SENP8, Nedd8 substrate fluorescence; inhibition, % at 20 µM; 0.64% of 360,000 active; AID 602440; in the data active means inhibition mostly above about 40%, no sharp cut-off; inactive means mostly below about 27%
Starred values were filed as active, the others as inactive; i = inactive; x = not tested or not shown. An excerpt weighted towards active compounds, which were near 2.9% of everything screened.

SMILES	HSP90 inh	SENP7 inh	SENP1 inh	SENP8 block-1	SENP6 inh	SENP8 block-2
Oc1ccc(N=Nc2cccc(C(F)(F)F)c2)cc1C=Nc1ccc(N2CCOCC2)cc1	5	11	9	43	66*	36*
O=c1ccn(Cc2ccccc2)c2ccccc12	x	8	0	5	-3	4
O=C(Cc1ccc(Br)cc1)Nc1ncc([N+](=O)[O-])s1	3	53*	-49	92*	94*	18
c1ccc(NCc2nc3ccccc3n2CCOc2ccccc2)cc1	-3	33	1	48	66*	11
CCOc1ccccc1CNC(=O)C1CCCN(c2nnc(C)c3c(C)n(-c4ccccc4)nc23)C1 (centres undefined)	0	5	1	6	-6	-298
O=C(Cn1cc(SCc2cccc(Cl)c2)c2ccccc21)N1CCOCC1	-5	55*	1	47	-15	12
Cc1ccc(N=Nc2ccc(O)c3ncccc23)cc1	4	x	1	x	x	43*
CCN(CC)c1ccc(CN(C(=O)c2cccs2)C2CCS(=O)(=O)C2)cc1 (centres undefined)	2	-2	0	14	11	6
CCc1cccc(CC)c1-n1c(SCC(=O)N2CCc3ccccc32)nc(O)cc1=O	x	4	-2	5	9	12
Cc1ccc(O)c(N=CC2=C(O)c3ccccc3C2=O)c1	11	29	42*	22	46	84*
Cc1cc(O)c2c(c1O)C(=O)[C@]13C(=C2O)C(=O)[C@@H]2[C@@H](O)[C@H]1[C@@H]1[C@H](O)[C@H]3C(=O)C3=C(O)c4c(O)cc(C)c(O)c4C(=O)[C@]312	x	9	-85	35	40	20*
CCOc1ccc(C(=O)Nc2ccc(S(=O)(=O)N3C[C@@H]4C[C@@H](C3)c3cccc(=O)n3C4)cc2)cc1	x	6	1	19	-2	21
O=C(O)c1ccc(CN2C[C@@H](CO)O[C@@H](n3cnc4c(NCc5ccco5)ncnc43)C2)cc1	x	x	1	x	x	9
CC1=CC(=C2C(=O)c3ccccc3C2=O)C=C(C)N1Cc1ccco1	2	-2	37*	-4	20	16
Cc1ccc(C(=O)OCCc2c(C)[nH]n(-c3ccccc3)c2=O)cc1	3	4	0	-1	-15	3
CCOc1ccc2nc(N3C(=O)/C(=C/c4ccc(Cl)cc4)NC3=S)sc2c1	-3	x	33*	x	x	15
O=C(c1ccc2nc(N3CCOCC3)sc2c1)N1CCCC1	-3	10	2	-8	-18	13
COc1cc2[nH]c(C(=O)Nc3ccc4c(c3)OCCO4)cc2c(OC)c1OC	7	-5	1	4	-4	-28
CCn1cc(CN2CCCC(C(=O)Nc3cccc(-c4cc5ccccc5[nH]4)c3)C2)c(C)n1 (centres undefined)	-1	0	-4	-1	-10	-337
N#CNc1nc(O)cc(=O)[nH]1	3	-1	29*	7	21	-53
CC(=O)OCCn1c(C)[n+](CCOC(C)=O)c2cc(Cl)c(Cl)cc21	0	3	-1	12	7	10
C=CCOc1ccc(/C=C2\SC(N)=NC2=O)cc1OC	-1	3	3	2	5	-99
Nc1c(C(=O)NCc2ccco2)c2nc3ccccc3nc2n1CCc1ccc(F)cc1	1	44	-22	58*	67*	-259
CCOC(=O)c1c2c(n(Cc3ccccc3)c1C)C(=O)C(=O)c1ccccc1-2	x	x	0	x	x	100*
S=C1Nc2ccccc2CS1	x	x	2	x	x	19
SMILES	HSP90 inh	SENP7 inh	SENP1 inh	SENP8 block-1	SENP6 inh	SENP8 block-2
O=C(O)c1cc(N/N=C/C=C/c2ccccc2[N+](=O)[O-])ccc1Cl	16	37	6	52*	-11	24
Cc1ccc(Nc2ccc([N+](=O)[O-])ccc2=O)cc1	x	7	0	6	21	43*
COc1ccc(-c2[nH]ncc2/C=N/NC(=O)c2ccncc2)c(OC)c1	-1	8	0	0	0	-10
CCS(=O)(=O)c1ccc2oc(Nc3ccccc3Br)nc2c1	1	95*	1	87*	92*	1
O=C(c1cc(-c2ccc(F)cc2)on1)N1CCCCCC1	17*	-10	2	-1	25	12
Cc1ccc(C2CN=NC23CCc2ccccc2C3=O)cc1 (centres undefined)	17*	6	2	4	-1	-107
Cc1ccc(S(=O)(=O)N(C)c2ccc(OCC(=O)Nc3ccc(C(=O)N(C)C)cc3)cc2)cc1C	x	-9	2	-3	3	12
CCCN1/C(=C2/SC(=S)N(CC)C2=O)C=Cc2ccccc21	-1	9	6	3	-2	41*
O=c1c2ccccc2c2ccccc2c(=O)n1Nc1ccccc1	x	x	0	x	x	15
COc1ccc(CN=Cc2[nH]c3ccc(Br)c(Cl)c3c2O)cc1	1	0	-38	6	-2	49*
C[C@@H](NC(=O)c1[nH]cnc1C(=O)Nc1nccs1)c1ccccc1	x	-1	4	1	4	6
CCOc1ccc(NC(=O)Nc2ccccc2SC)cc1	-1	99*	2	95*	98*	2
CCOC(=O)c1sc(NNC(=O)c2ccc(C)cc2)nc1C	-1	-10	-12	-4	-18	5
CCC(c1ccccc1)C(CC)c1cc(O)c(O)c(O)c1 (centres undefined)	x	x	0	x	x	64*
Cn1c(SCc2cccc(F)c2)nnc1-c1ccncc1	0	5	-32	-4	3	-5
O=C(NC(=S)Nc1ccc(NC(=O)c2ccccc2)cc1)c1ccc(F)cc1	-2	2	6	-6	-8	14
Cc1cc(OC(C)C(=O)NC(Cc2c[nH]c3ccc(O)cc23)C(=O)O)c2c(C)c(C)c(=O)oc2c1 (centres undefined)	-7	11	-1	-8	-3	-4
N#C/C(=N/Nc1ccccc1[N+](=O)[O-])C(N)=S	13	12	3	-11	-13	45*
CC1(c2ccccc2)NC(=O)N(CC(=O)Nc2ccc(S(=O)(=O)NC3=NCCCCC3)cc2)C1=O (centres undefined)	x	x	0	x	x	8
O=C(O)c1cc(N/N=C/c2ccc(-c3ccccc3)cc2)ccc1Cl	29*	x	-25	x	x	-102
COCCNC(=O)C1(C)CCCN(C(=O)c2ccc(OC)c(OC)c2)C1 (centres undefined)	x	x	2	x	x	7
CC(=O)NC(C)(c1ccccc1)c1nc(-c2csc3ccccc23)cs1 (centres undefined)	x	x	2	x	x	5
O=C(Nc1cccc2nsnc12)c1cc2c(cc1Cl)Sc1nccn1S2(=O)=O	x	x	-12	x	x	-453
Oc1ccccc1/C=N/Nc1cc(N2CCCC2)nc(N2CCCC2)n1	-1	45	3	14	49	58*
CC(C)NC[C@@H](O)c1ccc(O)c(O)c1	2	6	-25	3	7	44*
CC(=O)Nc1cc(OC(C)=O)c2nonc2c1OC(C)=O	85*	92*	2	70*	82*	33
